Measured values reported in ChEMBL document CHEMBL4130520 (ACS Med Chem Lett, 2017).
In brackets after ≈: the same amount, converted by molar mass.

Key:
[1] = tested on: Mycobacterium tuberculosis; test: Antitubercular activity against Mycobacterium tuberculosis H37Rv after 4 days by MABA method; format: functional; conditions: 96 h
Method in brief: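 Aerobic culture of H37Rv in microplate Alamar blue assay. MIC90 taken as the minimum concentration giving 90% growth inhibition. Each value is the mean of at least two independent determinations. Most compounds were tested as RS,SR diastereomer mixtures; a few were tested only as the pure R,S enantiomer.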

[2] = target: Voltage-gated inwardly rectifying potassium channel KCNH2 (Homo sapiens, UniProt Q12809); test: Inhibition of human ERG
Sequence of Voltage-gated inwardly rectifying potassium channel KCNH2 (Q12809 whole entry): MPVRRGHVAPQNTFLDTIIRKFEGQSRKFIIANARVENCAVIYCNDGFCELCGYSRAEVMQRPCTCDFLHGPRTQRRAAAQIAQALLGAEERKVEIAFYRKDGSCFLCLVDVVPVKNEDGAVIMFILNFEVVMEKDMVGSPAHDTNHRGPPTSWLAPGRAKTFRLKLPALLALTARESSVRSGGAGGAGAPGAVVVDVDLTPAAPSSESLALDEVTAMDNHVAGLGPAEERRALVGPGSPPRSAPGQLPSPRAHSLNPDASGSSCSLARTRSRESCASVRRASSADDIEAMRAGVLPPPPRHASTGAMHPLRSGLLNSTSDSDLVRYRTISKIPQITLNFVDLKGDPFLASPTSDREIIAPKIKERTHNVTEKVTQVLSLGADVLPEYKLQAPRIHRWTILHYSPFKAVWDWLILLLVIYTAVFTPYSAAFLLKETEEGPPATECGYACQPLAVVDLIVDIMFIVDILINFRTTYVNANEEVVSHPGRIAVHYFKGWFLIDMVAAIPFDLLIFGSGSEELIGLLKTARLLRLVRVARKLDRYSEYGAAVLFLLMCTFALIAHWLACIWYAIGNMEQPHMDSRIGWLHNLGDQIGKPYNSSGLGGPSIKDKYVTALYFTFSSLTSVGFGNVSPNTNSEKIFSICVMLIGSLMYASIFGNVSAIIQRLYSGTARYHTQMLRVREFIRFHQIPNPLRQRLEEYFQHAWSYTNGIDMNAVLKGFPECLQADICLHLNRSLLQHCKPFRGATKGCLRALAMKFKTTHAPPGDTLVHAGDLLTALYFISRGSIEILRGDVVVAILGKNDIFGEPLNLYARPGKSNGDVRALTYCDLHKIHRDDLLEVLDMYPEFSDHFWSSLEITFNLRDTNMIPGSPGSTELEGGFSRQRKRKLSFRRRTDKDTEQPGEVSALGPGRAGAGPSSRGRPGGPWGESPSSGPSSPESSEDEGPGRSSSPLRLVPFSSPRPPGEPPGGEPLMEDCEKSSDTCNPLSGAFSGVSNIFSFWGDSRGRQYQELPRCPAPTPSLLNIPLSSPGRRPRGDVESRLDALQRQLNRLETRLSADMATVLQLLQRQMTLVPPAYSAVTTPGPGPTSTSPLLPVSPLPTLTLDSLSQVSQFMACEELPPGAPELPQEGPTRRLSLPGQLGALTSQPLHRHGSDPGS

| Structure (SMILES) | MIC90 [1] [µg/mL] | IC50 [2] [µM] |
| --- | --- | --- |
| COc1cccc(C(c2cc3cc(C#N)ccc3nc2OC)C(O)(CCN(C)C)c2cccc(F)c2)c1OC (stereo not given) | 0.17 (≈ 0.321 µM) | – |
| COc1cccc([C@@H](c2cc3cc(N4CCSCC4)ccc3nc2OC)[C@@](O)(CCN(C)C)c2cccc(F)c2)c1F | 0.19 (≈ 0.32 µM) | – |
| COc1cccc([C@@H](c2cc3cc(N4CCS(=O)(=O)CC4)ccc3nc2OC)[C@@](O)(CCN(C)C)c2cccc(F)c2)c1F | > 5 | – |
| COc1nc2ccc(CN(C)C)cc2cc1C(c1ccccc1)C(O)(CCN(C)C)c1cccc2ccccc12 (stereo not given) | 3.7 (≈ 6.93 µM) | 4.8 |
| COc1cccc(C(c2cc3cc(N4CCCCC4)ccc3nc2OC)C(O)(CCN(C)C)c2cccc(OC(F)(F)F)c2)c1F (stereo not given) | 2.3 (≈ 3.58 µM) | – |
| COc1nc2ccc(NC3CCCC3)cc2cc1C(c1ccccc1)C(O)(CCN(C)C)c1cccc2ccccc12 (stereo not given) | 1.7 (≈ 3.04 µM) | – |
| COc1nc2ccc(/C=N/O)cc2cc1C(c1ccccc1)C(O)(CCN(C)C)c1cccc2ccccc12 (stereo not given) | 6 (≈ 11.5 µM) | 3.5 |
| COc1nc2ccc(CO)cc2cc1C(c1ccccc1)C(O)(CCN(C)C)c1cccc2ccccc12 (stereo not given) | 1.6 (≈ 3.16 µM) | 10 |
| COc1nc2ccc(C(F)(F)F)cc2cc1C(c1ccccc1)C(O)(CCN(C)C)c1cccc2ccccc12 (stereo not given) | 0.38 (≈ 0.698 µM) | – |
| COc1nc2ccc(Cl)cc2cc1C(c1ccccc1)C(O)(CCN(C)C)c1cccc2ccccc12 (stereo not given) | 0.71 (≈ 1.39 µM) | 6.9 |
| COc1nc2ccc(Br)cc2cc1C(c1ccccc1)C(O)(CCN(C)C)c1cccc(F)c1 (stereo not given) | 0.23 (≈ 0.439 µM) | – |
| COc1nc2ccc(N)cc2cc1C(c1ccccc1)C(O)(CCN(C)C)c1cccc2ccccc12 (stereo not given) | 1.9 (≈ 3.86 µM) | – |
| COc1cccc(C(c2cc3cc(N4CC5(COC5)C4)ccc3nc2OC)C(O)(CCN(C)C)c2cccc(OC(F)(F)F)c2)c1F (stereo not given) | 0.77 (≈ 1.17 µM) | – |
| COc1cccc([C@@H](c2cc3cc(N4CC5(COC5)C4)ccc3nc2OC)[C@@](O)(CCN(C)C)c2cccc(C)c2)c1F | 1.1 (≈ 1.88 µM) | – |
| COc1cccc(C(c2cc3cc(Br)ccc3nc2OC)C(O)(CCN(C)C)c2cccc(OC(F)(F)F)c2)c1OC (stereo not given) | 0.09 (≈ 0.139 µM) | – |
| COc1nc2ccc(C3CC3)cc2cc1C(c1ccccc1)C(O)(CCN(C)C)c1cccc2ccccc12 (stereo not given) | 0.13 (≈ 0.252 µM) | – |
| COc1cccc([C@](O)(CCN(C)C)[C@H](c2cc3cc(N4CC5(COC5)C4)ccc3nc2OC)c2cccc(OC)c2F)c1 | 0.87 (≈ 1.45 µM) | – |
| COc1nc2ccc(N(C)S(=O)(=O)c3ccccc3)cc2cc1[C@@H](c1ccccc1)[C@@](O)(CCN(C)C)c1cccc(F)c1 | 4.1 (≈ 6.68 µM) | – |
| C=Cc1ccc2nc(OC)c(C(c3ccccc3)C(O)(CCN(C)C)c3cccc4ccccc34)cc2c1 (stereo not given) | 1.9 (≈ 3.78 µM) | – |
| COc1cccc(C(c2cc3cc(Br)ccc3nc2OC)C(O)(CCN(C)C)c2cccc(F)c2)c1OC (stereo not given) | 0.04 (≈ 0.0686 µM) | – |
| COc1cccc(C(c2cc3cc(N4CC5(COC5)C4)ccc3nc2OC)C(O)(CCN(C)C)c2cccc(F)c2)c1OC (stereo not given) | 0.66 (≈ 1.1 µM) | – |
| COc1cccc([C@H](c2cc3cc(N4CCSCC4)ccc3nc2OC)[C@@](O)(CCN(C)C)c2cccc(F)c2)c1OC | 0.28 (≈ 0.462 µM) | – |
| COc1cccc([C@@H](c2cc3cc(N4CC5(COC5)C4)ccc3nc2OC)[C@@](O)(CCN(C)C)c2cccc(Cl)c2)c1F | 0.31 (≈ 0.511 µM) | – |
| COc1cccc([C@H](c2cc3cc(N4CC[S+]([O-])CC4)ccc3nc2OC)[C@@](O)(CCN(C)C)c2cccc(F)c2)c1OC | 4.8 (≈ 7.72 µM) | – |
| C#Cc1ccc2nc(OC)c(C(c3ccccc3)C(O)(CCN(C)C)c3cccc(F)c3)cc2c1 (stereo not given) | 0.36 (≈ 0.768 µM) | – |

| Structure (SMILES) | MIC90 [1] [µg/mL] | IC50 [2] [µM] |
| --- | --- | --- |
| COc1nc2ccc(C(=O)N(C)C)cc2cc1C(c1ccccc1)C(O)(CCN(C)C)c1cccc2ccccc12 (stereo not given) | 2.2 (≈ 4.02 µM) | 6.3 |
| COc1nc2ccc(N(C)S(=O)(=O)N(C)C)cc2cc1[C@@H](c1ccccc1)[C@@](O)(CCN(C)C)c1cccc(F)c1 | 5 (≈ 8.61 µM) | – |
| COc1nc2ccc(OC(F)(F)F)cc2cc1C(c1ccccc1)C(O)(CCN(C)C)c1cccc2ccccc12 (stereo not given) | 0.24 (≈ 0.428 µM) | – |
| COc1cccc(C(c2cc3cc(C#N)ccc3nc2OC)C(O)(CCN(C)C)c2cccc(OC(F)(F)F)c2)c1F (stereo not given) | 0.26 (≈ 0.446 µM) | – |
| COc1cccc([C@@H](c2cc3cc(SC)ccc3nc2OC)[C@@](O)(CCN(C)C)c2cccc(F)c2)c1F | 0.13 (≈ 0.241 µM) | – |
| COc1cccc(C(O)(CCN(C)C)C(c2cc3cc(Br)ccc3nc2OC)c2cccc(OC)c2F)c1 (stereo not given) | 0.1 (≈ 0.171 µM) | – |
| COc1nc2ccccc2cc1C(c1ccccc1)C(O)(CCN(C)C)c1cccc2ccccc12 (stereo not given) | 1.9 (≈ 3.99 µM) | 1.6 |
| COc1nc2ccc(C)cc2cc1C(c1ccccc1)C(O)(CCN(C)C)c1cccc2ccccc12 (stereo not given) | 1.74 (≈ 3.55 µM) | – |
| COc1nc2ccc(Br)cc2cc1C(c1cccc(F)c1)C(O)(CCN(C)C)c1cccc(OC(F)(F)F)c1 (stereo not given) | 0.25 (≈ 0.412 µM) | – |
| COc1cccc(C(c2cc3cc(N4CCNCC4)ccc3nc2OC)C(O)(CCN(C)C)c2cccc(OC(F)(F)F)c2)c1F (stereo not given) | 0.66 (≈ 1.03 µM) | – |
| COc1cccc(C(c2cc3cc(N4CC5(COC5)C4)ccc3nc2OC)[C@@](O)(CCN(C)C)c2cccc(F)c2)c1F (single isomer, unassigned) | 0.51 (≈ 0.865 µM) | – |
| COc1cccc(C(c2cc3cc(N4CCOCC4)ccc3nc2OC)C(O)(CCN(C)C)c2cccc(OC(F)(F)F)c2)c1F (stereo not given) | 0.14 (≈ 0.218 µM) | – |
| COc1cccc(C(c2cc3cc(Br)ccc3nc2OC)C(O)(CCN(C)C)c2cccc(C)c2)c1F (stereo not given) | 0.04 (≈ 0.0705 µM) | – |
| CO/N=C/c1ccc2nc(OC)c([C@@H](c3ccccc3)[C@](O)(CCN(C)C)c3cccc4ccccc34)cc2c1 | 0.21 (≈ 0.394 µM) | 2.2 |
| COc1cccc(C(c2cc3cc(Cl)ccc3nc2OC)C(O)(CCN(C)C)c2cccc(OC)c2OC)c1OC (stereo not given) | 0.25 (≈ 0.43 µM) | – |
| COc1nc2ccc(N3CCOCC3)cc2cc1C(c1cccc(F)c1)C(O)(CCN(C)C)c1cccc(OC(F)(F)F)c1 (stereo not given) | 0.85 (≈ 1.39 µM) | – |
| COc1nc2ccc(CN)cc2cc1C(c1ccccc1)C(O)(CCN(C)C)c1cccc2ccccc12 (stereo not given) | > 12 | 1.7 |
| COc1cccc(C(c2cc3cc(C#N)ccc3nc2OC)C(O)(CCN(C)C)c2cccc(F)c2)c1F (stereo not given) | 0.18 (≈ 0.348 µM) | – |
| COc1cccc(C(c2cc3cc(Br)ccc3nc2OC)C(O)(CCN(C)C)c2cccc(OC)c2OC)c1OC (stereo not given) | 0.2 (≈ 0.32 µM) | – |
| COc1cccc([C@H](c2cc3cc(N(C)S(=O)(=O)N(C)C)ccc3nc2OC)[C@@](O)(CCN(C)C)c2cccc(F)c2)c1OC | 1.13 (≈ 1.76 µM) | – |
| COc1cccc(C(c2cc3cc(N4CC5(COC5)C4)ccc3nc2OC)C(O)(CCN(C)C)c2cccc(OC(F)(F)F)c2)c1OC (stereo not given) | 0.75 (≈ 1.12 µM) | – |
| COc1cccc(C(c2cc3cc(C#N)ccc3nc2OC)C(O)(CCN(C)C)c2cccc(OC)c2OC)c1OC (stereo not given) | 0.34 (≈ 0.595 µM) | – |
| COc1nc2ccc(NC3CCC3)cc2cc1[C@@H](c1ccccc1)[C@@](O)(CCN(C)C)c1cccc2ccccc12 | 0.48 (≈ 0.88 µM) | – |
| COc1cccc([C@H](c2cc3cc(N4CCS(=O)(=O)CC4)ccc3nc2OC)[C@@](O)(CCN(C)C)c2cccc(F)c2)c1OC | > 5 | – |
| COc1nc2ccc(N3CC4(COC4)C3)cc2cc1[C@@H](c1ccccc1)[C@@](O)(CCN(C)C)c1cccc2ccccc12 | 0.71 (≈ 1.24 µM) | – |

| Structure (SMILES) | MIC90 [1] [µg/mL] | IC50 [2] [µM] |
| --- | --- | --- |
| COc1nc2ccc(Br)cc2cc1[C@@H](c1ccccc1)[C@@](O)(CCN(C)C)c1cccc2ccccc12 [BEDAQUILINE] | 0.09 (≈ 0.162 µM) | – |
| COc1cccc(C(c2cc3cc(N4CCOCC4)ccc3nc2OC)C(O)(CCN(C)C)c2cccc(OC(F)(F)F)c2)c1OC (stereo not given) | 0.68 (≈ 1.04 µM) | – |
| COc1cccc(C(c2cc3cc(C#N)ccc3nc2OC)C(O)(CCN(C)C)c2cccc(Cl)c2)c1F (stereo not given) | 0.13 (≈ 0.243 µM) | – |
| COc1cccc(C(c2cc3cc(C#N)ccc3nc2OC)C(O)(CCN(C)C)c2cccc(OC(F)(F)F)c2)c1OC (stereo not given) | 0.21 (≈ 0.353 µM) | – |
| COc1nc2ccc(Cl)cc2cc1C(c1cccc(F)c1)C(O)(CCN(C)C)c1cccc(OC(F)(F)F)c1 (stereo not given) | 0.09 (≈ 0.16 µM) | – |
| COc1nc2ccc(C#N)cc2cc1C(c1cccc(F)c1)C(O)(CCN(C)C)c1cccc(OC(F)(F)F)c1 (stereo not given) | 0.47 (≈ 0.849 µM) | – |
| COc1cccc(C(O)(CCN(C)C)C(c2cc3cc(C#N)ccc3nc2OC)c2cccc(OC)c2F)c1 (stereo not given) | 0.09 (≈ 0.17 µM) | – |
| CCc1ccc2nc(OC)c(C(c3ccccc3)C(O)(CCN(C)C)c3cccc4ccccc34)cc2c1 (stereo not given) | 0.23 (≈ 0.456 µM) | – |
| COc1nc2ccc(C#N)cc2cc1C(c1ccccc1)C(O)(CCN(C)C)c1cccc(F)c1 (stereo not given) | 0.69 (≈ 1.47 µM) | – |
| COc1cccc([C@@H](c2cc3cc(N4CC[S+]([O-])CC4)ccc3nc2OC)[C@@](O)(CCN(C)C)c2cccc(F)c2)c1F | > 5 | – |
| COc1nc2ccc(C(=O)O)cc2cc1C(c1ccccc1)C(O)(CCN(C)C)c1cccc2ccccc12 (stereo not given) | > 6.7 | 10 |
| COc1nc2ccc(CC(C)=O)cc2cc1C(c1ccccc1)C(O)(CCN(C)C)c1cccc2ccccc12 (stereo not given) | > 7 | 10 |
| COc1cccc(C(c2cc3cc(Br)ccc3nc2OC)C(O)(CCN(C)C)c2cccc(Cl)c2)c1F (stereo not given) | 0.07 (≈ 0.119 µM) | – |
| COc1cccc(C(c2cc3cc(F)ccc3nc2OC)C(O)(CCN(C)C)c2cccc(OC(F)(F)F)c2)c1F (stereo not given) | 0.21 (≈ 0.364 µM) | – |
| COc1cccc(C(c2cc3cc(Br)ccc3nc2OC)C(O)(CCN(C)C)c2cccc(F)c2)c1F (stereo not given) | 0.1 (≈ 0.175 µM) | – |
| C#Cc1ccc2nc(OC)c(C(c3ccccc3)C(O)(CCN(C)C)c3cccc4ccccc34)cc2c1 (stereo not given) | 0.48 (≈ 0.959 µM) | – |
| COc1nc2ccc(I)cc2cc1C(c1ccccc1)C(O)(CCN(C)C)c1cccc2ccccc12 (stereo not given) | 0.2 (≈ 0.332 µM) | – |
| COc1cccc(C(c2cc3cc(Br)ccc3nc2OC)C(O)(CCN(C)C)c2cccc(OC(F)(F)F)c2)c1F (stereo not given) | 0.09 (≈ 0.141 µM) | – |
| COc1cccc(C(c2cc3cc(OC(F)(F)F)ccc3nc2OC)C(O)(CCN(C)C)c2cccc(OC(F)(F)F)c2)c1F (stereo not given) | 1.1 (≈ 1.71 µM) | – |
| COc1cccc(C(c2cc3cc(N4CCOCC4)ccc3nc2OC)C(O)(CCN(C)C)c2cccc(OC)c2OC)c1OC (stereo not given) | 2.5 (≈ 3.96 µM) | – |
| COc1nc2ccc(F)cc2cc1C(c1ccccc1)C(O)(CCN(C)C)c1cccc2ccccc12 (stereo not given) | 0.94 (≈ 1.9 µM) | – |
| COc1cccc([C@@H](c2cc3cc(S(C)(=O)=O)ccc3nc2OC)[C@@](O)(CCN(C)C)c2cccc(F)c2)c1F | 2.3 (≈ 4.03 µM) | – |
| COc1cccc(C(c2cc3cc(C#N)ccc3nc2OC)C(O)(CCN(C)C)c2cccc(C)c2)c1F (stereo not given) | 0.09 (≈ 0.175 µM) | – |
| CC#Cc1ccc2nc(OC)c(C(c3ccccc3)C(O)(CCN(C)C)c3cccc4ccccc34)cc2c1 (stereo not given) | 6.1 (≈ 11.9 µM) | 7.9 |
